Measured values taken from ChEMBL document CHEMBL1914423, “New imidazo[2,1-b]thiazole derivatives: synthesis, in vitro anticancer evaluation, and in silico studies” (Eur J Med Chem, 2011).

How the values were obtained:
Type in all cases: functional
K562 = assay: Anticancer activity against human K562 cells after 48 hrs by SRB assay; conditions: K562, 48 h
Procedure, shortened: (§1)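 NCI five-dose screen. Cells in RPMI 1640 with 5% FBS and 2 mM L-glutamine, seeded at 5000–40,000 cells/well according to doubling time, then pre-incubated 24 h at 37 °C in 5% CO2. Drugs dissolved in DMSO, five concentrations by 10-fold or 1/2-log dilution. Cells fixed with TCA, SRB-stained, A515 read. IC50 solved from [(Ti−Tz)/(C−Tz)]×100 = 50.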

MOLT-4 = assay: Anticancer activity against human MOLT4 cells after 48 hrs by SRB assay; conditions: MOLT-4, 48 h
SR = assay: Anticancer activity against human SR cells after 48 hrs by SRB assay
Procedure, shortened: (§2)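 NCI-60 five-dose mode: cells in RPMI 1640 with 5% FBS and 2 mM glutamine, plated at 5000–40,000 cells/well, and preincubated 24 h, with time-zero plates TCA-fixed. Drug given at five concentrations (10-fold or ½-log serial dilutions). Cold TCA fixation 60 min at 4 °C, SRB stain, Tris solubilization, A515. IC50 taken where [(Ti−Tz)/(C−Tz)]×100 = 50.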

A549 = assay: Anticancer activity against human A549 cells after 48 hrs by SRB assay; conditions: A549, 48 h; procedure, shortened: as §1
EKVX = assay: Anticancer activity against human EKVX cells after 48 hrs by SRB assay; procedure, shortened: as §1
HOP-92 = assay: Anticancer activity against human HOP92 cells after 48 hrs by SRB assay; conditions: HOP-92, 48 h; procedure, shortened: as §1
NCI-H322M = assay: Anticancer activity against human NCI-H322M cells after 48 hrs by SRB assay
NCI-H522 = assay: Anticancer activity against human NCI-H522 cells after 48 hrs by SRB assay; conditions: NCI-H522, 48 h
COLO 205 = assay: Anticancer activity against human COLO205 cells after 48 hrs by SRB assay; conditions: COLO 205, 48 h; procedure, shortened: as §1
HCC 2998 = assay: Anticancer activity against human HCC2998 cells after 48 hrs by SRB assay; conditions: HCC 2998, 48 h; procedure, shortened: as §1
HCT-116 = assay: Anticancer activity against human HCT116 cells after 48 hrs by SRB assay; conditions: HCT-116, 48 h; procedure, shortened: as §1
KM12 = assay: Anticancer activity against human KM12 cells after 48 hrs by SRB assay; conditions: KM12, 48 h; procedure, shortened: as §1
SF-295 = assay: Anticancer activity against human SF295 cells after 48 hrs by SRB assay; conditions: SF-295, 48 h
SNB-75 = assay: Anticancer activity against human SNB75 cells after 48 hrs by SRB assay; conditions: SNB-75, 48 h
U-251 = assay: Anticancer activity against human U251 cells after 48 hrs by SRB assay; conditions: U-251, 48 h; procedure, shortened: as §2
M14 = assay: Anticancer activity against human M14 cells after 48 hrs by SRB assay; conditions: M14, 48 h; procedure, shortened: as §1
MDA-MB-435 = assay: Anticancer activity against human MDA-MB-435 cells after 48 hrs by SRB assay; conditions: MDA-MB-435, 48 h; procedure, shortened: as §1
SK-MEL-2 = assay: Anticancer activity against human SK-MEL-2 cells after 48 hrs by SRB assay; conditions: SK-MEL-2, 48 h
OVCAR-3 = assay: Anticancer activity against human OVCAR3 cells after 48 hrs by SRB assay; conditions: OVCAR-3, 48 h
A498 = assay: Anticancer activity against human A498 cells after 48 hrs by SRB assay; conditions: A498, 48 h; procedure, shortened: as §1
ACHN = assay: Anticancer activity against human ACHN cells after 48 hrs by SRB assay; procedure, shortened: as §1
RXF 393 = assay: Anticancer activity against human RXF393 cells after 48 hrs by SRB assay; conditions: RXF 393, 48 h
TK-10 = assay: Anticancer activity against human TK10 cells after 48 hrs by SRB assay; conditions: TK-10, 48 h; procedure, shortened: as §2
PC-3 = assay: Anticancer activity against human PC3 cells after 48 hrs by SRB assay; conditions: PC-3, 48 h
DU-145 = assay: Anticancer activity against human DU145 cells after 48 hrs by SRB assay; conditions: DU-145, 48 h; procedure, shortened: as §1
MCF7 = assay: Anticancer activity against human MCF7 cells after 48 hrs by SRB assay; conditions: MCF7, 48 h; procedure, shortened: as §1
MDA-MB-231 = assay: Anticancer activity against human MDA-MB-231 cells after 48 hrs by SRB assay; conditions: MDA-MB-231, 48 h; procedure, shortened: as §1
[1] = Anticancer activity against human Hs 578T cells after 48 hrs by SRB assay; procedure, shortened: as §1
T47D = assay: Anticancer activity against human T47D cells after 48 hrs by SRB assay; procedure, shortened: as §2
MDA-MB-468 = assay: Anticancer activity against human MDA-MB-468 cells after 48 hrs by SRB assay; conditions: MDA-MB-468, 48 h
[2] = read-out: LC50 (the source's name)

With `O=C(NCCNc1nccc(-c2c(-c3cccc(O)c3)nc3sccn23)n1)c1ccccc1` the GI50 (K562) was 9.11 µM, the TGI (K562) was greater than 100 µM and the CC50 (K562; [2]) was greater than 100 µM. For the same compound, the GI50 (MOLT-4) was 13.5 µM, the TGI (MOLT-4) was 74.2 µM and the CC50 (MOLT-4; [2]) was greater than 100 µM. For the same compound, the GI50 (SR) was 5.68 µM, the TGI (SR) was 50 µM and the CC50 (SR; [2]) was greater than 100 µM. It also gave a GI50 (A549) of 9.21 µM, a TGI (A549) of 46.5 µM and a GI50 (EKVX) of 25 µM. It also gave a TGI (EKVX) greater than 100 µM, a GI50 (HOP-92) of 2.22 µM and a TGI (HOP-92) of 33.2 µM. The CC50 (HOP-92; [2]) was greater than 100 µM, the GI50 (NCI-H322M) was 26.3 µM and the TGI (NCI-H322M) was greater than 100 µM. It also gave a CC50 (NCI-H322M; [2]) greater than 100 µM, a GI50 (NCI-H522) of 5.76 µM and a TGI (NCI-H522) of 25.5 µM. For the same compound, the CC50 (NCI-H522; [2]) was 93.9 µM, the GI50 (COLO 205) was 3.99 µM and the TGI (COLO 205) was 23.8 µM. It also gave a CC50 (COLO 205; [2]) greater than 100 µM, a GI50 (HCC 2998) of 13.8 µM and a TGI (HCC 2998) of 31.2 µM. It also gave a CC50 (HCC 2998; [2]) of 70.3 µM, a GI50 (HCT-116) of 4.82 µM and a TGI (HCT-116) of 17.5 µM. The CC50 (HCT-116; [2]) was 49.6 µM, the GI50 (KM12) was 12.1 µM and the TGI (KM12) was 28.5 µM. The CC50 (KM12; [2]) was 67.1 µM, the GI50 (SF-295) was 12.9 µM and the TGI (SF-295) was 38 µM. It also gave a CC50 (SF-295; [2]) greater than 100 µM, a GI50 (SNB-75) of 3.27 µM and a TGI (SNB-75) of 28.1 µM. The CC50 (SNB-75; [2]) was greater than 100 µM, the GI50 (U-251) was 17.9 µM and the TGI (U-251) was greater than 100 µM. The CC50 (U-251; [2]) was greater than 100 µM, the GI50 (M14) was 0.434 µM and the TGI (M14) was 12.3 µM. It also gave a CC50 (M14; [2]) of 37.3 µM, a GI50 (MDA-MB-435) of 0.578 µM and a TGI (MDA-MB-435) of 12.8 µM. For the same compound, the CC50 (MDA-MB-435; [2]) was 71.3 µM, the GI50 (SK-MEL-2) was 2.94 µM and the TGI (SK-MEL-2) was 12.9 µM. It also gave a CC50 (SK-MEL-2; [2]) of 48.8 µM, a GI50 (OVCAR-3) of 12.3 µM and a TGI (OVCAR-3) of 64.8 µM. The CC50 (OVCAR-3; [2]) was greater than 100 µM, the GI50 (A498) was 3.68 µM and the TGI (A498) was 19.3 µM. It also gave a CC50 (A498; [2]) of 58 µM, a GI50 (ACHN) of 6.43 µM and a TGI (ACHN) of 34.9 µM. The CC50 (ACHN; [2]) was greater than 100 µM, the GI50 (RXF 393) was 4.14 µM and the TGI (RXF 393) was 22.2 µM. It also gave a CC50 (RXF 393; [2]) of 98.1 µM, a GI50 (TK-10) of 11.7 µM and a TGI (TK-10) of 37.1 µM. It also gave a CC50 (TK-10; [2]) greater than 100 µM, a GI50 (PC-3) of 11.9 µM and a TGI (PC-3) of 65.7 µM. The CC50 (PC-3; [2]) was greater than 100 µM, the GI50 (DU-145) was 19.7 µM and the TGI (DU-145) was 68.7 µM. For the same compound, the CC50 (DU-145; [2]) was greater than 100 µM, the GI50 (MCF7) was 3.24 µM and the TGI (MCF7) was 14.9 µM. The CC50 (MCF7; [2]) was 46.5 µM, the GI50 (MDA-MB-231) was 7.05 µM and the TGI (MDA-MB-231) was 31.5 µM. The CC50 (MDA-MB-231; [2]) was greater than 100 µM, the GI50 [1] was 4.86 µM and the TGI [1] was 38.3 µM. It also gave a CC50 [1, 2] greater than 100 µM, a GI50 (T47D) of 11 µM and a TGI (T47D) of 49 µM. It also gave a CC50 (T47D; [2]) greater than 100 µM, a GI50 (MDA-MB-468) of 3.6 µM and a TGI (MDA-MB-468) of 28.7 µM. For the same compound, the CC50 (MDA-MB-468; [2]) was greater than 100 µM.
